Data published in ChEMBL document CHEMBL5108069, “Selective C9orf72 G-Quadruplex-Binding Small Molecules Ameliorate Pathological Signatures of ALS/FTD Models” (J Med Chem, 2022).
The source made the active and inactive calls. The calls are words filed in the database; no cut-off is given here.

How the values were obtained:
[1] = system: Quadruplex DNA; assay: Binding affinity to C9orf72 (G4C2)4 G4 quadruplex DNA (unknown origin) assessed as compound-DNA complex formation at pH 7 in 25 degree C by circular dichroism spectroscopy; type: nucleic-acid assay
In short: (§1)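 G4 at 15 μM mixed with compound at 1:10 molar ratio, pH 6 or pH 7. CD spectra recorded at 25 °C in a 1 mm quartz cuvette as the mean of three scans, buffer subtracted.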

[2] = system: HT-22; assay: Neuroprotective activity in retinoic acid and cAMP differentiated mouse HT-22 cells assessed as decrease in glutamate induced cellular ROS level incubated for 1 hrs by DCFH-DA based […]; type: functional, cell-based; conditions: DDE = dose-dependent effect
In short: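 HT22 cells differentiated for 48 h with 10 μM retinoic acid and 500 μM cAMP in DMEM with 0.5% FBS. 5 mM L-glutamate given for 24 h, then 10 μM DCFH-DA loaded for 30 min at 37 °C and washed off. Compounds at 2 μg/mL added for 1 h; Rosup served as positive control. DCF read at 488/525 nm on a plate reader. n = 18–42 wells from three batches.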

[3] = system: Erythrocyte; assay: Hemolytic activity in rabbit RBC assessed as hemolysis at 250 to 1000 ug/ml incubated for 1 hr by microtiter plate method; type: toxicity, cell-based, Oryctolagus cuniculus; conditions: DDE = dose-dependent effect, dose 250-1000 µg/ml
In short: (§2)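 Fresh rabbit red cells washed in PBS and used as a 2% suspension. Compounds diluted in PBS to final 250, 500 and 1000 μg/mL, mixed with an equal volume of cells, incubated 1 h at 37 °C. After centrifugation, supernatant absorbance read at 570 nm. Controls: 10% Triton X-100 (positive), 1% DMSO in PBS (negative). n = 3 preparations.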

[4] = system: Quadruplex DNA; assay: Binding affinity to C9orf72 (G4C2)2 G4 quadruplex RNA (unknown origin) assessed as compound-DNA complex formation at pH 6 in 25 degree C by circular dichroism spectroscopy; type: nucleic-acid assay; in short: as §1
[5] = system: Quadruplex DNA; assay: Stabilization of C9orf72 (G4C2)4 G4 quadruplex DNA (unknown origin) assessed as thermal stability by measuring melting temperature at pH 7 by circular dichroism spectroscopy; type: nucleic-acid assay
In short: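 G4 at 15 μM with compound at 1:10 molar ratio, pH 7. CD signal followed from 25 to 95 °C at 1 °C/min at one wavelength (290 nm for DNA G4). Absorbance normalised as (Abst − min)/(max − min), then fitted to a Boltzmann sigmoid.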

[6] = biological target: Quadruplex DNA; assay: Binding affinity to 3'-FAM labeled C9orf72 (G4C2)4 G4 quadruplex DNA (unknown origin) assessed as decrease in fluorescence intensity by fluorescence intensity assay; type: nucleic-acid assay
In short: (§3)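 3'-FAM-labelled DNA (G4C2)4 G4 or RNA (G4C2)2 G4 annealed at 98 °C for 10 min in 10 mM K+ buffer (8 mM KCl, 2 mM KH2PO4, pH 6.8), 1 μM final, slowly cooled. Compound titrated 0.1–10 mM in same buffer at room temperature. Fluorescence read at ex/em 470/520 nm. KD from nonlinear one-site specific binding fit with Hill slope.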

[7] = system: Quadruplex DNA; assay: Binding affinity to C9orf72 (G4C2)4 G4 quadruplex DNA (unknown origin) assessed as change in chemical shift at pH 7 in 25 to 45 degree C by one-dimensional 1H-NMR analysis; type: nucleic-acid assay
In short: (§4)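 Oligos (100 μM) annealed at 95 °C for 15 min, cooled slowly overnight in 70 mM KCl, 20 mM potassium phosphate, pH 7.0. NMR samples held 0.1 mM DNA or RNA. Compounds from ~50 mM DMSO-d6 stocks, titrated at G4:compound ratios 1:1 to 1:10 (RNA 1:3, 1:5, 1:10). Imino-region 1D 1H spectra at 25 °C; further spectra at pH 6 and 7, at 25, 35 and 45 °C.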

[8] = system: Quadruplex DNA; assay: Binding affinity to C9orf72 (G4C2)4 G4 quadruplex DNA (unknown origin) assessed as change in chemical shift by one-dimensional 1H-NMR analysis; type: nucleic-acid assay; in short: as §4
[9] = system: Quadruplex DNA; assay: Binding affinity to C9orf72 (G4C2)4 G4 quadruplex DNA (unknown origin) assessed as change in chemical shift at pH 6 in 25 to 45 degree C by one-dimensional 1H-NMR analysis; type: nucleic-acid assay; in short: as §4
[10] = system: Quadruplex DNA; assay: Binding affinity to C9orf72 (G4C2)4 G4 quadruplex DNA (unknown origin) assessed as compound-DNA complex formation at pH 6 in 25 degree C by circular dichroism spectroscopy; type: nucleic-acid assay; in short: as §1
[11] = system: Quadruplex DNA; assay: Binding affinity to C9orf72 (G4C2)2 G4 quadruplex RNA (unknown origin) assessed as compound-DNA complex formation at pH 7 in 25 degree C by circular dichroism spectroscopy; type: nucleic-acid assay; in short: as §1
[12] = system: HEK-293T; assay: Cytotoxicity in human HEK293T cells assessed as reduction in cell viability upto 0.1 ug/ml incubated for 24 hrs by MTT assay; type: toxicity, cell-based; conditions: dose < 0.1 µg/ml
In short: (§5)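 HEK293T cells seeded at 5 × 10^3 per well, grown 24 h in DMEM with 10% FBS. Compounds in DMSO added at 0.1, 1 and 10 μg/mL for 24 h. MTT (5 mg/mL stock) added for 4 h at 37 °C, formazan dissolved in DMSO, absorbance read at 570 nm. n = 4 culture batches.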

[13] = Permeability of compound in PBS buffer at 500 uM incubated for 18 hrs by PAMPA assay; type: ADME
In short: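 PAMPA: donor membrane coated with 4% lecithin in dodecane. 500 μM compound added to duplicate donor wells over PBS acceptor wells, incubated 18 h at 37 °C. Acceptor solution scanned 200–500 nm to find peak absorbance, referenced to equilibrium standards and a DMSO/PBS blank. n = 5.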

[14] = system: Drosophila; assay: Inhibition of eye degeneration in GMR-GAL4-(G4C2)29 Drosophila expressing (G4C2)29 in eyes C9orf72 ALS/FTD model assessed as smoothening of eyes at 100 uM, po incubated 7 day by stereomicroscopy; type: functional, organism-based
In short: (§6)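 Parent flies crossed on solid food containing compound at 100 μM, DMSO vehicle. F1 larvae fed continuously until eclosion, then moved to compound-free food. Eyes of day-7 adults imaged by CCD camera on a stereomicroscope, with SEM of heads. Affected and total eye area measured to give degeneration ratio. n = 7–18 flies.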

[15] = system: Drosophila; assay: Inhibition of eye degeneration in GMR-GAL4-(G4C2)29 Drosophila expressing (G4C2)29 in eyes C9orf72 ALS/FTD model assessed as reduction in rough-eye phenotype at 100 uM, po incubated 7 day by stereomicroscopy; type: functional, organism-based; in short: as §6
[16] = system: Drosophila; assay: Inhibition of eye degeneration in GMR-GAL4-(G4C2)29 Drosophila expressing (G4C2)29 in eyes C9orf72 ALS/FTD model assessed as reflective eyes at 100 uM, po incubated 7 day by stereomicroscopy; type: functional, organism-based; in short: as §6
[17] = biological target: Quadruplex DNA; assay: Binding affinity to 3'-FAM labeled C9orf72 (G4C2)2 G4 quadruplex RNA (unknown origin) assessed as decrease in fluorescence intensity by fluorescence intensity assay; type: nucleic-acid assay; in short: as §3
[18] = Inhibition of locomotor deficit in OK371-GAL4-(G4C2)29 Drosophila expressing (G4C2)29 in motor neuron C9orf72 ALS/FTD model assessed as reduction in flies staying at the bottom of flask at 100 uM, po during larval stage by climbing assay relative to control (Rvb= 18.25%); type: functional; design: scale not given: the % may be the effect or the level left
In short: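 Compound at 100 μM in solid food, DMSO vehicle, given from parental cross until F1 eclosion, then regular food. Climbing test on 7-day-old adults: percentage of flies remaining below 2 cm of the tube at 25 s. n = 8 experimental batches.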

[19] = system: N2a; assay: Neuroprotective activity in mouse Neuro2a cells transfected DNA (G4C2)29 C9orf 72 ALS/FTD cell model assessed as reduction in G4C2 RNA foci at 1 ug/ml incubated for 2 days by DAPI staining based immunofluorescence analysis; type: functional; conditions: dose 1.0 µg/ml, time 2.0 day
In short: (§7)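 Neuro2a cells on coverslips transfected with a pHR-Tre3G-29xGGGGCC-12xMS2 plasmid, then treated with compound at 1 μg/mL for 2 days. Fixed in 4% PFA and permeabilised. Hybridised 3 h at 46 °C with Cy3-labelled G4C2-target and Cy5-labelled CAGG probes, co-stained for hnRNP H, DAPI counterstain. Foci per cell counted by confocal microscopy; n = 17–25 coverslips from three batches.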

[20] = system: N2a; assay: Neuroprotective activity in mouse Neuro2a cells transfected DNA (G4C2)29 C9orf 72 ALS/FTD cell model assessed as increase in cell viability at 1 ug/ml by DAPI staining based immunofluorescence analysis; type: functional; conditions: dose 1.0 µg/ml
[21] = system: Erythrocyte; assay: Hemolytic activity in rabbit RBC assessed as hemolysis at 1000 ug/ml incubated for 1 hr by microtiter plate method; type: toxicity, cell-based, Oryctolagus cuniculus; conditions: dose 1000 µg/ml; in short: as §2
[22] = system: HEK-293T; assay: Cytotoxicity in human HEK293T cells assessed as reduction in cell viability upto 10 ug/ml incubated for 24 hrs by MTT assay; type: toxicity, cell-based; conditions: dose < 10 µg/ml; in short: as §5
[23] = system: Quadruplex DNA; assay: Binding affinity to C9orf72 (G4C2)2 G4 quadruplex RNA (unknown origin) assessed as change in chemical shift by one-dimensional 1H-NMR analysis; type: nucleic-acid assay; in short: as §4
[24] = system: Quadruplex DNA; assay: Binding affinity to C9orf72 (G4C2)2 G4 quadruplex DNA (unknown origin) assessed as change in chemical shift by one-dimensional 1H-NMR analysis; type: nucleic-acid assay
In short: (§8)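 Oligonucleotide annealed at 100 μM by heating to 95 °C for 15 min, then cooled slowly to room temperature overnight in 70 mM KCl, 20 mM potassium phosphate, pH 7.0. NMR samples held 0.1 mM G4 in the same buffer. Compound stocks were about 50 mM in DMSO-d6. Titrated into G4; imino-region 1D 1H spectra recorded at 25 °C and compared with G4-only and DMSO control spectra.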

[25] = system: Quadruplex DNA; assay: Binding affinity to human telomeric htel21-T18 (d[(GGGTTA)2GGGTTTGGG]) G4 quadruplex DNA assessed as change in chemical shift by one-dimensional 1H-NMR analysis; type: nucleic-acid assay; in short: as §8
[26] = system: N2a; assay: Neuroprotective activity in mouse Neuro2a cells transfected DNA (G4C2)29 C9orf 72 ALS/FTD cell model assessed as CAGG RNA foci abundance at 1 ug/ml incubated for 2 days by DAPI staining based immunofluorescence analysis; type: functional; conditions: dose 1.0 µg/ml, time 2.0 day; in short: as §7

With `COc1c2c(c(O)c3c(=O)c4cccc(O[C@@H]5OC(C(=O)O)=C[C@H](O)[C@H]5O)c4oc13)-c1c(cc(CC(C)=O)c(C(=O)O)c1O)CC2` the Activity [1] was “Active”, the Activity [2] was “Dde” and the Activity [3] was “Dde”. For the same compound, the Activity [4] was “Active”, the Activity [5] was “Active” and the Kd [6] was 3000 µM. The Activity [7] was “Active”, the Activity [8] was “Active” and the Activity [9] was “Active”. The Activity [10] was “Active”, the Activity [11] was “Active” and the Activity [12] was “Toxic”. For the same compound, the permeability [13] was “Permeable”.
In the case of `CC(=O)Cc1cc2c(c(O)c1C(=O)O)-c1c(c(O)c3oc4c(O[C@@H]5OC(C(=O)O)=C[C@H](O)[C@H]5O)cccc4c(=O)c3c1O)CC2`, the Activity [1] is reported as “Active”, the Activity [2] is reported as “Dde” and the Activity [14] is reported as “Active”. The Activity [15] was “Active”, the Activity [4] was “Active” and the Activity [5] was “Active”. For the same compound, the Kd [6] was 2200 µM, the Activity [16] was “Active” and the Activity [7] was “Active”. The Kd [17] was 3000 µM, the Activity [18] was 5.125% and the Activity [8] was “Active”. For the same compound, the Activity [19] was “Active”, the Activity [9] was “Active” and the Activity [20] was “Active”. For the same compound, the Activity [21] was “Non-Toxic”, the Activity [10] was “Active” and the Activity [22] was “Non-Toxic”. The Activity [11] was “Active”, the Activity [23] was “Active” and the permeability [13] was “Permeable”.
In the case of `N=C(N)c1ccc(-c2ccc(-c3ccc(-c4ccc(C(=N)N)cn4)o3)o2)nc1`, the Activity [24] is reported as “Active”, the Activity [25] is reported as “Active” and the Activity [8] is reported as “Active”. The Activity [23] was “Active” and the permeability [13] was “Impermeable”.
For `CC(=O)Cc1cc2c(c(O)c1C(=O)O)-c1c(c(O)c3oc4c(O[C@@H]5O[C@H](C(=O)O)[C@@H](O)[C@H](O)[C@H]5O)cccc4c(=O)c3c1O)CC2`, the Activity [1] was “Active”, the Activity [2] was “Dde” and the Activity [14] was “Active”. For the same compound, the Activity [15] was “Active”, the Activity [4] was “Active” and the Activity [5] was “Active”. The Kd [6] was 2800 µM, the Activity [26] was “Active” and the Activity [16] was “Active”. For the same compound, the Activity [7] was “Active”, the Activity [18] was 10.625% and the Activity [8] was “Active”. The Activity [19] was “Active”, the Activity [9] was “Active” and the Activity [20] was “Active”. The Activity [21] was “Non-Toxic”, the Activity [10] was “Active” and the Activity [22] was “Non-Toxic”. For the same compound, the Activity [11] was “Active” and the permeability [13] was “Permeable”.
In the case of `CC12CC3CC(C)(C1)CC(N)(C3)C2` [MEMANTINE], the permeability [13] is reported as “Permeable”.
